The values that follow come from ChEMBL document CHEMBL5230175, “The war on hTG2: warhead optimization in small molecule human tissue transglutaminase inhibitors” (RSC Med Chem, 2023).

Data set [1] is described as follows: Metabolic stability in human whole blood assessed as drug degradation measured upto 120 mins by LC-MS/ms analysis. The following applies: 2 h. The class given is ADME, tissue-based. A digest of the protocol:
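Pooled human whole blood (K3-EDTA) was spiked to 1 or 5 μM compound. Aliquots taken at 0, 15, 30, 60 and 120 min were quenched in acetonitrile with 0.1% formic acid and internal standard, then analysed by LC-MS/MS. Percent parent remaining is the peak-area ratio versus T = 0; half-life comes from an exponential decay fit.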

Data set [2] has as its target T1, Protein-glutamine gamma-glutamyltransferase (Homo sapiens) (UniProt P21980).
T1 sequence (whole entry): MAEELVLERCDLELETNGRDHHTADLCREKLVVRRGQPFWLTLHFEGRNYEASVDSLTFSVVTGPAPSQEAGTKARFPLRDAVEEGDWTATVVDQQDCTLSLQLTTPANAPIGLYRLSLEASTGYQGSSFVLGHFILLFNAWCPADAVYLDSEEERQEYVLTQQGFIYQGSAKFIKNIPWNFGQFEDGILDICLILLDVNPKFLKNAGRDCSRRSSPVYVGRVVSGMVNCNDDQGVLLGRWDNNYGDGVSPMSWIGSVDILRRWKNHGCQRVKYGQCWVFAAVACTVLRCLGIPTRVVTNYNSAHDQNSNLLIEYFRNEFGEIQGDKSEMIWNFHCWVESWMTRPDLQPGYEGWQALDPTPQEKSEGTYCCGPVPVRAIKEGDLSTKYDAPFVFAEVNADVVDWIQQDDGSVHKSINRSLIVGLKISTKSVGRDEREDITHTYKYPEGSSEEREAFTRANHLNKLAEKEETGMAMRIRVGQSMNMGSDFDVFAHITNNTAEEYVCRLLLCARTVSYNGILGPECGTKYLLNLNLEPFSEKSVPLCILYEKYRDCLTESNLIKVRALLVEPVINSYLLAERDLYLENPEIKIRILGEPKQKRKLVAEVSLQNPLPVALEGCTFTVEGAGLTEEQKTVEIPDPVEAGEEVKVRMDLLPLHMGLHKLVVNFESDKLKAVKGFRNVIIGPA
The experiment in a line: Irreversible inhibition of human recombinant tissue transglutaminase expressed in Escherichia coli using Cbz-Glu-(gamma-p-nitrophenylester)Gly (AL5) as substrate assessed as substrate hydrolysis by measuring Kinact/Ki ratio incubated for 20 mins by colorimetric analysis.

Data set [3] deals with T2, Protein-glutamine gamma-glutamyltransferase (Homo sapiens, UniProt P21980).
T2 sequence (P21980 whole entry): T1 sequence (whole entry)
The experiment in a line: Irreversible inhibition of human recombinant tissue transglutaminase expressed in Escherichia coli using Cbz-Glu-(gamma-p-nitrophenylester)Gly (AL5) as substrate assessed as substrate hydrolysis by measuring KI incubated for 20 mins by colorimetric analysis.

For data set [4], the target named is T1, Protein-glutamine gamma-glutamyltransferase (Homo sapiens). The experiment in a line: Inhibition of human recombinant tissue transglutaminase expressed in Escherichia coli using Cbz-Glu-(gamma-p-nitrophenylester)Gly (AL5) as substrate assessed as substrate hydrolysis by measuring Kinact incubated for 20 mins by colorimetric analysis.
For data set [5] the target is unchanged. The experiment in a line: Irreversible inhibition of human TG2 using Cbz-Glu-(gamma-p-nitrophenylester)Gly (AL5) as substrate assessed as substrate hydrolysis by measuring observed binding constant incubated for 20 mins by colorimetric assay.
The target is the same in data set [6]. The experiment in a line: Irreversible inhibition of human recombinant tissue transglutaminase expressed in Escherichia coli using Cbz-Glu-(gamma-p-nitrophenylester)Gly (AL5) as substrate assessed as substrate hydrolysis by measuring Kinact/Ki ratio by linear regression analysis. A digest of the protocol:
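For TG2/AL5 under Kitz–Wilson conditions (100 μM AL5, pH 6.9 MOPS, 25 °C, 405 nm), kinact/KI was taken from simple linear regression of kobs against corrected inhibitor concentration at the lowest inhibitor concentrations.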

Data set [7] in a line: Ratio of Kinact/Ki for inhibition of human tissue transglutaminase assessed as substrate hydrolysis to corrected second order rate constant (K2 corrected) for GSH reactivity in aqueous buffer assessed as GSH adduct formation. The class given is physicochemical.
Data set [8] is described as follows: Metabolic stability in pooled cryopreserved human hepatocytes assessed as half-life at 1 uM measured upto 120 mins by LC-MS/MS analysis. It counts as ADME, cell-based, Hepatocyte. A digest of the protocol: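 Samples were taken at 0, 5, 15, 30, 60 and 120 min, acetonitrile-quenched with internal standard, and analysed by LC-MS/MS. Half-life came from exponential decay of the parent/IS ratio relative to T = 0.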

The target of data set [9] is T3, Protein-glutamine gamma-glutamyltransferase 6 (Homo sapiens) (UniProt O95932).
T3 sequence (whole entry): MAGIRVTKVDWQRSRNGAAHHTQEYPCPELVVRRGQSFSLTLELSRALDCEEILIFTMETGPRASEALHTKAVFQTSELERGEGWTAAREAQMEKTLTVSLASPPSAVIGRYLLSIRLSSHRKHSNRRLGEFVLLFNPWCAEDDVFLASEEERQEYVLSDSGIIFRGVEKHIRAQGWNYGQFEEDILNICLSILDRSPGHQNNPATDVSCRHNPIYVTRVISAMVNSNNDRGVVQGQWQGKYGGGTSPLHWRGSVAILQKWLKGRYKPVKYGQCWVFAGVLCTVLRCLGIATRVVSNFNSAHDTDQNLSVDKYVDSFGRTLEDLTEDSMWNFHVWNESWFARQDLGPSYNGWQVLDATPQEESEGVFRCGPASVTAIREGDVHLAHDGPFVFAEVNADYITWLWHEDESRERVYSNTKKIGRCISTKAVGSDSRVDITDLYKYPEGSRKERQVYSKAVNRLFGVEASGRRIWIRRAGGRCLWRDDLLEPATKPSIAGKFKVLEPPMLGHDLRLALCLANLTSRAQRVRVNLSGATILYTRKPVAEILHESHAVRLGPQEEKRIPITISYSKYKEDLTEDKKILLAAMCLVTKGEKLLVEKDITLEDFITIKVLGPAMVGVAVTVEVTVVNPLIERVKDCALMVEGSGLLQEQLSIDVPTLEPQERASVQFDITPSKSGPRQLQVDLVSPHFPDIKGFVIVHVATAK
The experiment in a line: Irreversible inhibition of human TG6 using Cbz-Glu-(gamma-p-nitrophenylester)Gly (AL5) as substrate assessed as substrate hydrolysis by measuring observed binding constant incubated for 60 mins by colorimetric assay.

pKi: −log10 of the molar value.

As usually defined, the pKi is the Ki on a negative log10 scale, so that one unit is a factor of ten. As a reminder, the half-life is the time in which the quantity being followed falls by half. As for `O=C(CCl)NCC(=O)N1CCN(C(=O)C23CC4CC(CC(C4)C2)C3)CC1`, the Stability entry in data set [1] is recorded as “Stable”. In addition, the figures for the Ratio in data set [2], in [6] and in [7] were 8050 10^3/M/min, 4540 10^3/M/min and 5.437, respectively. For the same compound, the pKi in data set [3] was 6.82. For the same compound, the Kinact in data set [4] was 1.23 min⁻¹. In data set [5], the K turned out to be 0.537 min⁻¹. Besides, in data set [8], the half-life at 1 µM was over 2 h.

`C=CC(=O)NCC(=O)N1CCN(C(=O)C23CC4CC(CC(C4)C2)C3)CC1`: the Stability entry in data set [1] is on record as “Stable”. In addition, the figures for the K in [9] and in [5] were 0.02 min⁻¹ and 0.5 min⁻¹, respectively. In data set [8], the half-life at 1 µM was over 2 h.
